Measured values gathered from unrelated publications.
Compare with care: the assays were run in different laboratories. pEC50, pIC50, pKi: −log10 of the molar value.
Short transient receptor potential channel 5: Short transient receptor potential channel 5 (Mus musculus, UniProt Q9QX29)
Htr2a: 5-hydroxytryptamine receptor 2A (Htr2a, Mus musculus, UniProt P35363)

| Structure (SMILES) | target | assay | system | setting | endpoint | value |
| --- | --- | --- | --- | --- | --- | --- |
| CN(C)CCCN1c2ccccc2CCc2ccccc21 | Short transient receptor potential channel 5 | ion current, inhibitor, patch clamp |  |  | pIC50 | 4.93 |
| Cc1ccc(OCC(=O)N[C@@H](Cc2c[nH]c3ccccc23)C(=O)OC(C)C)cc1 | Cytochrome P450 3A4 (CYP3A4, Homo sapiens, UniProt P08684) | enzyme activity, inhibitor | human, liver microsomes | 30 min, midazolam probe | pIC50 | < 4.30 |
| COc1cc2c(cc1OC)CN(CCc1ccc(NC(=O)c3cccc4c(=O)c5cccc(OC)c5[nH]c34)cc1)CC2 | Beta-3 adrenergic receptor (ADRB3, Homo sapiens, UniProt P13945) | cell-free assay |  |  | pKi | < 5.00 |
| COc1cc(CCN)c(OC)cc1C#N | Htr2a | G protein activation, agonist, BRET |  |  | pEC50 | 6.49 |
| CN1CC[C@@]2(C)c3cc(OC(=O)Nc4ccccc4)ccc3N(C)[C@@H]12 | Aldehyde dehydrogenase, mitochondrial (ALDH2, Homo sapiens, UniProt P05091) | enzyme activity, inhibitor, fluorescence |  |  | pIC50 | > 5.00 |
| CNCCCN1c2ccccc2CCc2ccccc21 | Short transient receptor potential channel 5 | ion current, inhibitor, patch clamp |  |  | pIC50 | 4.99 |
| CC(=O)c1c(C)c2cnc(Nc3ccc(C4CCN(CCS(C)(=O)=O)CC4)cn3)nc2n(C2CCCC2)c1=O | Cytochrome P450 1A2 (CYP1A2, Homo sapiens, UniProt P05177) | enzyme activity, inhibitor | human, liver microsomes |  | pIC50 | < 5.00 |
| COc1cc(CCNC(C)c2ccccc2O)c(OC)cc1Br (centres unmarked) | Htr2a | G protein activation, agonist, BRET |  |  | pEC50 | 9.03 |
